Hep lipid drop: inhibitors of hepatocyte lipid droplet formation, primary screen, imaging, high-throughput imaging, BODIPY stain | AML12 mouse hepatocytes, oleate lipid droplets | inhibition, % at 6.5 µM | 240,000 tested, 0.4% active | AID 1656, 2009;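 active = lipid droplet intensity inhibited by at least 50%, with more than 500 cells counted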
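Material – AML12 mouse liver cells · Also added – oleate loading, 100 µM · Compound dosing – 6.5 µM single-point dosing · Times – overnight treatment with compound plus oleate · Measured by – fluorescence imaging, 20x objective, two fields per well · Read-out – percent inhibition of filter-corrected integrated lipid droplet intensity per well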
NRP1-CendR mod: modulators of CendR peptide binding to NRP-1, primary screen, biochemical, fluorescence polarization, uHTS; Neuropilin-1 (Homo sapiens), O14786; FAM-RPARPAR peptide binding to NRP-1; inhibition, % at 25 µM; 360,000 tested, 0.85% active; AID 602438, 2012;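 active = inhibition or corrected inhibition above about 18%, plus a signal ratio from 0.5 to 1.5, limit read from the data, passing the limit was not always enough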
PfM18AAP inh: PfM18AAP inhibitors, malaria aminopeptidase, primary screen, biochemical, QFRET, recombinant enzyme; M18 aspartyl aminopeptidase (Plasmodium falciparum 3D7); H-Glu-NHMec fluorogenic cleavage; inhibition, % at 7.35 µM; 290,000 tested, 1.2% active;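 active = inhibition above the campaign mean inhibition over all tested compounds plus 3 SD, cut at about 28% in these data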;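 also: 0% = plate median of test compound wells and 100% = 2 mM ZnCl2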
m5-HT2A agonist: mouse Htr2a agonists via beta-arrestin recruitment, primary screen, cell-based, luminescence; AID 624169, 2012; 5-hydroxytryptamine receptor 2A (Mus musculus), P35363; CHO-K1 mHTR2A beta-arrestin complementation; percent of 30 µM serotonin response; 360,000 tested, 0.66% active; activation, % at 7.6 µM;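 active = activation above a run cutoff, the mean activation of all tested compounds plus 3 SD, cut at about 14% in these data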;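 also: 0% = plate median of compound wells and 100% = 30 µM serotonin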
Arrestin-AP2 inh: inhibitors of beta-arrestin/AP2 binding, primary screen, biochemical, GPCR trafficking, flow cytometry; beta-arrestin 1 C-terminal peptide binding to AP2 beta2-adaptin appendage (human); AID 504490, 2011; inhibition, % at 10 µM; FITC-arrestin peptide / GST-AP2 beads; AP2 beta2 appendage carries R879A mutation; 340,000 tested, 0.31% active;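 active = inhibition above a set limit, near 3 SD of compounds lacking own fluorescence, cut at about 54% in these data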;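 also: plate controls were DMSO wells for no effect and 5 µM unlabelled arrestin peptide for full effect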
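Material – AP2 appendage R879A on GSH beads · Buffer or medium – PBS with 0.05% Tween 20 and 0.1% BSA · Probe or stimulus – fluorescein-tagged arrestin peptide at 50 nM final · Incubation – compound with beads 12 min RT, then probe 1 h RT · Detection – high-throughput flow cytometry of beads, ex 488, em 535 nm · Evaluation – percent response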
HGIII-sPLA2 inh: human group III sPLA2 inhibitors, primary screen, biochemical, QFRET, BODIPY PC-A2 liposome substrate. Group 3 secretory phospholipase A2 (Homo sapiens), Q9NZ20. QFRET BODIPY PC-A2 liposome hydrolysis, fluorescence. inhibition, % at 12.2 µM. 370,000 tested, 0.56% active;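 active = inhibition above mean plus 3 SD of compounds lying within the high and low control bounds, cut at about 19% in these data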;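 also: 0% = median of test compound wells and 100% = no enzyme DMSO wells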
Numbers without * were called inactive; . = no result given. Shown are actives, neighbours in structure and some others; about 3.3% of the full set was active somewhere.

SMILES | Hep lipid drop | NRP1-CendR mod | PfM18AAP inh | m5-HT2A agonist | Arrestin-AP2 inh | HGIII-sPLA2 inh
Clc1ccc(Nc2nnc(-c3ccc4c(c3)OCO4)o2)cc1 | . | . | . | . | . | 9
COC(=O)[C@@]12C[C@@H](CC(=O)NCc3ccc(C)o3)C(=O)N(Cc3ccccc3)C1=CCC(C)(C)C2 | . | 1 | . | -2 | . | -14
COC(=O)c1c(C)c2c(C)cc3ccccn3c-2c1C(=O)OC | 6 | 35* | 8 | -6 | 32 | 12
COc1ccc(C(C#N)=Cc2cc(OC)c(OC)c(OC)c2)cc1 | . | . | . | . | . | -8
CCOC(=O)C1CCN(C(=O)COC(=O)c2ccc([N+](=O)[O-])o2)CC1 | . | -13 | . | -6 | 4 | 11
O=c1[nH]c2cc3c(cc2cc1CN(Cc1cccs1)Cc1nnnn1Cc1ccco1)OCCO3 | . | -20 | 31* | 3 | 2 | 10
C/C(=N\NC(=O)c1cc(O)ccc1O)c1cccc(NC(=O)c2cccc(Cl)c2)c1 | -42 | 23* | 16 | 5 | -3 | 16
CC(=O)Nc1ccc(SC[C@H](Cc2ccccc2)N2CCN(CCc3ccccc3)CCC2=O)cc1 | -2 | 25* | . | -4 | 1 | -24
CCCCCCCCN1C(=O)[C@@H](CC(=O)N2CCCCC2)C[C@@]2(C(=O)OC)C1=C[C@H](C1CCCC1)O[C@@H]2C | . | . | . | . | . | 1
CCOC(=O)C(NC(=O)c1cccc(Cl)c1)(OCc1ccc(F)cc1)C(F)(F)F (stereo not drawn) | 64* | -1 | 5 | 1 | 7 | -3
COc1ccccc1C(=O)NN(C)C1=NS(=O)(=O)c2ccccc21 | 16 | 20* | -11 | 3 | 6 | 2
c1ccc(-c2csc(Nc3ccc4c(c3)OCO4)n2)cc1 | . | 24* | . | -5 | . | 7
Nc1ccc(Br)c2c1C(=O)c1ccccc1C2=O | . | . | 3 | . | . | .
CC(=O)Nc1nc(C)c(-c2csc(Nc3ccc(O)cc3)n2)s1 | -11 | -4 | 28* | -3 | 35 | .
Cn1ccsc1=NC(=O)c1ccc(S(C)(=O)=O)cc1 | -4 | 0 | 0 | 2 | 9 | 3
CCOc1ccc(/C=C/C(=O)c2cc(Br)ccc(=O)c2O)cc1 | -44 | -71 | 28 | 1 | -2 | 10
Cn1c2ccccc2c2nnc(NN)nc21 | -6 | -4 | 30* | -4 | -19 | 2
Cn1c(=O)c2c(nc(CN3CCOCC3)n2CCN2CCOCC2)n(C)c1=O | -4 | 27* | -2 | 3 | 2 | .
CC(=O)NC12CC3CC(C1)CC(C(=O)N1CCN(S(=O)(=O)c4ccccc4C#N)CC1)(C3)C2 | . | -6 | . | 3 | -4 | 2
Cc1ccc(NC(=O)c2cc3c(=O)oc4ccc(C)cc4c3s2)nc1 | -6 | . | -2 | . | . | .
CCOc1ccc(CCNC(=O)CN2C(=O)NC3(CCCCC3)C2=O)cc1OCC | . | -8 | . | -4 | -8 | -1
O=C(NCCN1CCOCC1)NC1(C(F)(F)F)Oc2ccccc2O1 | . | 1 | 72* | 5 | -4 | 7
N/C(Cn1cncn1)=N\OC(=O)c1ccc(Cl)cc1 | 15 | -2 | 5 | -7 | 5 | 4
COc1ccc(CNC(=O)c2cc(S(=O)(=O)N3CCCCC3)ccc2N2CCOCC2)cc1OC | . | -3 | . | -1 | 3 | 7
Cc1ccc(S(=O)(=O)N(C)Cc2ccc(C(=O)N/N=C/c3ccc(OC(F)F)cc3OC(F)F)cc2)cc1 | 11 | 31* | -15 | -3 | -18 | 3
COC(=O)c1cc(NC(=O)Cc2coc3cc(OC)ccc23)cc(C(=O)OC)c1 | . | -11 | 4 | 2 | 4 | -45
O=C(Cc1noc2ccccc12)NNC(=S)Nc1ccccc1 | -1 | 9 | 30* | -3 | -20 | 18

Screens as filed in PubChem.
